Test results published in ChEMBL document CHEMBL4808225, “Discovery and Characterization of Selective and Ligand-Efficient DYRK Inhibitors” (J Med Chem, 2021).
In brackets after ≈: the same amount, converted by molar mass. One block for each compound: values may come before it.

Experiments:
[1] = molecular target: Dual specificity protein kinase CLK2 (Homo sapiens) (UniProt P49760); assay: Inhibition of wild-type human partial length CLK2 (D144 to R498 residues) expressed in bacterial expression system assessed as remaining activity at 1 uM by Kinomescan method relative to control
Chain of Dual specificity protein kinase CLK2 (Homo sapiens) (P49760 whole entry, looked up, the tested form may be a part): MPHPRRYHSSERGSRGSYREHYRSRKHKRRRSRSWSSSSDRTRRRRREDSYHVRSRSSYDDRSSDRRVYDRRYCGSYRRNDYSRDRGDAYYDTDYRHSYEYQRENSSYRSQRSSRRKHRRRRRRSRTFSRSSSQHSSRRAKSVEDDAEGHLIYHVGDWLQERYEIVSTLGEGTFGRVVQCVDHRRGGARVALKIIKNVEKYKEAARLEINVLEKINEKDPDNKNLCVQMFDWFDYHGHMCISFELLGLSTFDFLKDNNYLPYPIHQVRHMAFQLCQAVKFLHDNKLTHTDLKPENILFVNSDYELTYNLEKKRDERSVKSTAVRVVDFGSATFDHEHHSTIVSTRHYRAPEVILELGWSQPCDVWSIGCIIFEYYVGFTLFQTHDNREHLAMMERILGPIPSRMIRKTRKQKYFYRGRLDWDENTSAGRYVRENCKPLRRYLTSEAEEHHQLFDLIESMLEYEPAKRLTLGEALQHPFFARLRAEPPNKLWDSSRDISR
Procedure, shortened: (§1)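 KINOMEscan competition binding panel run with inhibitor at 1 μM; read-out is remaining kinase activity (percent of control).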

[2] = Thermodynamic solubility of the compound at pH 6.8; type: physicochemical; conditions: buffer, read-out: Therm_solubility
Procedure, shortened: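 Thermodynamic solubility measured at pH 6.8 in a single experiment, reported in […].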

[3] = Metabolic stability in human liver microsomes; type: ADME, Microsome; conditions: read-out: Stabilty
[4] = molecular target: Dual specificity tyrosine-phosphorylation-regulated kinase 1B (Homo sapiens) (UniProt Q9Y463); assay: Inhibition of wild-type human full length DYRK1B (M1 to S629 residues) expressed in bacterial expression system assessed as remaining activity at 1 uM by Kinomescan method relative to control; procedure, shortened: as §1
Chain of Dual specificity tyrosine-phosphorylation-regulated kinase 1B (Homo sapiens) (Q9Y463 whole entry, looked up, the tested form may be a part): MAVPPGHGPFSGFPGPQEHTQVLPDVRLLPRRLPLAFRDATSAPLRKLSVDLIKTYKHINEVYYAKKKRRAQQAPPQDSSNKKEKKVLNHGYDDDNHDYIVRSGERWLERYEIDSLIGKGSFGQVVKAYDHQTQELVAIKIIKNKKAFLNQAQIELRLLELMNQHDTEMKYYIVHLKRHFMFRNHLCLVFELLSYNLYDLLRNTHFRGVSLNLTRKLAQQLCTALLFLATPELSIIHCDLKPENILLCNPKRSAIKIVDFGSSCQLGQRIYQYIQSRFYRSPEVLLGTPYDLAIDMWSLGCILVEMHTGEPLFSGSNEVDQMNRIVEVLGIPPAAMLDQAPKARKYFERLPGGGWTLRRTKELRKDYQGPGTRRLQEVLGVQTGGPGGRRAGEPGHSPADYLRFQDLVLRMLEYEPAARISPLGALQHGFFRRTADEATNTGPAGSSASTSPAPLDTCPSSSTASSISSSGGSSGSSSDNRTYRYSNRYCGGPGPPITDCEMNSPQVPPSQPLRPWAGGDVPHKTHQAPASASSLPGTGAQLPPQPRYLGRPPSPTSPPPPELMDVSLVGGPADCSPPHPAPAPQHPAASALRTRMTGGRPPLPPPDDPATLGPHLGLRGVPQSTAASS

[5] = Metabolic stability in rat liver microsomes; type: ADME, Microsome; conditions: read-out: Stabilty
[6] = molecular target: Dual specificity protein kinase CLK3 (Homo sapiens) (UniProt P49761); assay: Inhibition of wild-type human full length CLK3 (M1 to R490 residues) expressed in bacterial expression system assessed as remaining activity at 1 uM by Kinomescan method relative to control; procedure, shortened: as §1
Chain of Dual specificity protein kinase CLK3 (Homo sapiens) (P49761 whole entry, looked up, the tested form may be a part): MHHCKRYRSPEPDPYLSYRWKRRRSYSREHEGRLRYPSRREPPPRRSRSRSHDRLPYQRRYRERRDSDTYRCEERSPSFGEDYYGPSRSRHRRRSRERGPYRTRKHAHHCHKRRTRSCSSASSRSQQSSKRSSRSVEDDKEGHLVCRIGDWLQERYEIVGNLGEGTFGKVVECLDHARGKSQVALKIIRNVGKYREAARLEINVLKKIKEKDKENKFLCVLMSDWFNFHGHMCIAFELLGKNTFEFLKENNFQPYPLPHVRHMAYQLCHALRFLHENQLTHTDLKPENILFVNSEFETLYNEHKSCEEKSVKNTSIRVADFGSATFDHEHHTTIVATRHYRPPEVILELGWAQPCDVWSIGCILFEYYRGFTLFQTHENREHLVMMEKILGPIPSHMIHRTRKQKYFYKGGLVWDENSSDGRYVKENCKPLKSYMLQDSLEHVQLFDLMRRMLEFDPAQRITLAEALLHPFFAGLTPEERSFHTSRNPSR

[7] = molecular target: T1, Dual specificity tyrosine-phosphorylation-regulated kinase 1A (Homo sapiens, UniProt Q13627); assay: Displacement of Kinase tracer 236 from biotinylated DYRK1A (unknown origin) expressed in Escherichia coli BL21 (DE3) incubated for 1.5 hrs by TR-FRET assay
[8] = molecular target: Glycogen synthase kinase-3 beta (Homo sapiens) (UniProt P49841); assay: Inhibition of wild-type human full length GSK3B (M1 to T433 residues) expressed in mammalian expression system assessed as remaining activity at 1 uM by Kinomescan method relative to control; procedure, shortened: as §1
Chain of Glycogen synthase kinase-3 beta (Homo sapiens) (P49841 whole entry, looked up, the tested form may be a part): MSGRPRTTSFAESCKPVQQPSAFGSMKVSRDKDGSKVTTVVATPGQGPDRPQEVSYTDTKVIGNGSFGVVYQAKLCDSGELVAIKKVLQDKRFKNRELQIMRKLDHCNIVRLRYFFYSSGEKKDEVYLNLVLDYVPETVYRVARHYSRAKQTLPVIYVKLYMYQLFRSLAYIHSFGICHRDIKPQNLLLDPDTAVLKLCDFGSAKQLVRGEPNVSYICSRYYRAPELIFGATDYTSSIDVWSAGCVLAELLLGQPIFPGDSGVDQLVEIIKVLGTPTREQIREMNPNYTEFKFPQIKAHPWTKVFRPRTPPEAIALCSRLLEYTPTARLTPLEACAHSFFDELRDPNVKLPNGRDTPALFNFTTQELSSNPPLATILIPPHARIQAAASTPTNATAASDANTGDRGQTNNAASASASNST

[9] = molecular target: Cyclin-dependent kinase 2 (Homo sapiens) (UniProt P24941); assay: Inhibition of wild-type human full length CDK2 (M1 to L298 residues) expressed in bacterial expression system assessed as remaining activity at 1 uM by Kinomescan method relative to control; procedure, shortened: as §1
[10] = molecular target: T2, Dual specificity tyrosine-phosphorylation-regulated kinase 2 (Homo sapiens) (UniProt Q92630); assay: Inhibition of wild-type human full length DYRK2 (M1 to S528 residues) expressed in mammalian expression system assessed as remaining activity at 1 uM by Kinomescan method relative to control; procedure, shortened: as §1
T2 sequence (whole entry): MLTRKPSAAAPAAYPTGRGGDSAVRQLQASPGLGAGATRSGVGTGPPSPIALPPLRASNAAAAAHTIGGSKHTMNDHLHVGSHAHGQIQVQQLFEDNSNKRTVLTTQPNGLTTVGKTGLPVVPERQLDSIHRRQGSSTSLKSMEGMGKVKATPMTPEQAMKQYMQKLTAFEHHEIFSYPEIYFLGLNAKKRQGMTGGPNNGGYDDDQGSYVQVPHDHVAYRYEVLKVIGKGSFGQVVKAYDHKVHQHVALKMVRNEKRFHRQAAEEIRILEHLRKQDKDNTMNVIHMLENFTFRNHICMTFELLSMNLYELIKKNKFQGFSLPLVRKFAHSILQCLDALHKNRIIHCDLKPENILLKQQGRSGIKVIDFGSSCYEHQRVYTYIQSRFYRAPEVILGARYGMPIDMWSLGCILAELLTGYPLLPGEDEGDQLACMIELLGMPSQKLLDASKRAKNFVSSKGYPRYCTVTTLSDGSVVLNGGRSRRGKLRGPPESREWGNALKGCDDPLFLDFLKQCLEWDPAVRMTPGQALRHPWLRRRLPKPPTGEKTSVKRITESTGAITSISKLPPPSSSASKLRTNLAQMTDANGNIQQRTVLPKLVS

[11] = molecular target: Dual specificity protein kinase CLK1 (Homo sapiens, UniProt P49759); assay: Inhibition of wild-type human full length CLK1 (M1 to I484 residues) expressed in bacterial expression system assessed as remaining activity at 1 uM by Kinomescan method relative to control; procedure, shortened: as §1
Chain of Dual specificity protein kinase CLK1 (P49759 whole entry, looked up, the tested form may be a part): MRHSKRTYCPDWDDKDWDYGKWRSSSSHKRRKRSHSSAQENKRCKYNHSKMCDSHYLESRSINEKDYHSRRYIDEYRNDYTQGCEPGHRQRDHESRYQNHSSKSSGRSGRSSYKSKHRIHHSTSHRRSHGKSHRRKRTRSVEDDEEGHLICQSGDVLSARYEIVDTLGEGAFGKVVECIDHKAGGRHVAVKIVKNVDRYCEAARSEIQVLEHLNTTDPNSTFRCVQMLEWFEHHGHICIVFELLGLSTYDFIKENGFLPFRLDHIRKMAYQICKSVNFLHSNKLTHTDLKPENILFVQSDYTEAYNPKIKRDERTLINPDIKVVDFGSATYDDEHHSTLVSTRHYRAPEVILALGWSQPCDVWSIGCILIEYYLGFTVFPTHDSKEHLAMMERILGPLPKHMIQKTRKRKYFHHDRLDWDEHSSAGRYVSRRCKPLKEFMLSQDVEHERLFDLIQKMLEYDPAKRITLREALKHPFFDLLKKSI

[12] = molecular target: T1, Dual specificity tyrosine-phosphorylation-regulated kinase 1A; assay: Binding affinity to biotinylated DYRK1A (unknown origin) expressed in Escherichia coli BL21 (DE3) assessed as dissociation constant measured up to 5 min by SPR method

SMILES: CN(C)c1nccc(-c2cnc3ncccn23)n1
- Activity [1]: 31%
- solubility thermodynamic [2]: 470 µg/mL (≈ 1960 µM)
- microsomal CLint [3]: 154 µL/min/mg
- Activity [4]: 6.2%
- microsomal CLint [5]: 96 µL/min/mg
- Activity [6]: 56%
- IC50 [7]: 158 nM
- Activity [8]: 77%
- Activity [9]: 86%
- Activity [10]: 35%
- Activity [11]: 20%

SMILES: CN(C)c1ncc(Cl)c(-c2cnn3ncccc23)n1
- Kd [12]: 963 nM
- IC50 [7]: 331 nM

SMILES: COc1ccnn2ncc(-c3ccnc(N(C)C)n3)c12
- Activity [1]: 12%
- solubility thermodynamic [2]: 70 µg/mL (≈ 259 µM)
- microsomal CLint [3]: 89 µL/min/mg
- Activity [4]: 0.7%
- microsomal CLint [5]: 77 µL/min/mg
- Activity [6]: 83%
- IC50 [7]: 138 nM
- Activity [8]: 100%
- Activity [9]: 100%
- Activity [10]: 24%
- Activity [11]: 7.8%

- Activity [1]: 72%
- solubility thermodynamic [2]: 1920 µg/mL (≈ 6820 µM)
- microsomal CLint [3]: 199 µL/min/mg
- Activity [4]: 18%
- microsomal CLint [5]: 48 µL/min/mg
- Activity [6]: 95%
- Activity [8]: 100%
- Activity [9]: 100%
- Activity [10]: 29%
- Activity [11]: 36%
SMILES: N[C@H]1CCN(c2nccc(-c3cnn4ncccc34)n2)C1

SMILES: CN(C)c1ncnc(-c2cnn3ncccc23)n1
- solubility thermodynamic [2]: 50 µg/mL (≈ 207 µM)
- microsomal CLint [3]: 93.6 µL/min/mg
- Kd [12]: 153 nM
- microsomal CLint [5]: 105 µL/min/mg
- IC50 [7]: 182 nM

SMILES: CC1(F)CN(c2nccc(-c3cnn4ncccc34)n2)C1
- IC50 [7]: 372 nM

SMILES: Cc1ccc2c(-c3ccnc(N(C)C)n3)cnn2n1
- IC50 [7]: 871 nM

SMILES: CN(C)c1ncc(C(F)(F)F)c(-c2cnn3ncccc23)n1
- IC50 [7]: 12900 nM

SMILES: C[C@H]1CCN(c2nccc(-c3cnn4ncccc34)n2)C1
- Activity [1]: 16%
- solubility thermodynamic [2]: 20 µg/mL (≈ 71.3 µM)
- microsomal CLint [3]: 378 µL/min/mg
- Activity [4]: 7.2%
- microsomal CLint [5]: 448 µL/min/mg
- Activity [6]: 88%
- IC50 [7]: 115 nM
- Activity [8]: 77%
- Activity [9]: 100%
- Activity [10]: 15%
- Activity [11]: 17%

SMILES: CCCN(c1nccc(-c2cnn3ncccc23)n1)C(C)C
- IC50 [7]: 759 nM

SMILES: CN(C)c1nc2c(c(-c3cnn4ncccc34)n1)COC2
- IC50 [7]: 7410 nM

SMILES: CCn1cc(-c2ccnc(N(C)C)n2)c2cccnc21
- IC50 [7]: 7760 nM

SMILES: c1cnn2ncc(-c3ccnc(N4CC5CCCC5C4)n3)c2c1 (configuration not stated)
- IC50 [7]: 1230 nM

SMILES: CN(C)c1cc(-c2cnn3ncccc23)ccn1
- IC50 [7]: 676 nM

SMILES: CN(C)C1CCN(c2nccc(-c3cnn4ncccc34)n2)C1 (configuration not stated)
- IC50 [7]: 245 nM

SMILES: CNc1nccc(-c2cnn3ncccc23)n1
- Kd [12]: 55 nM
- IC50 [7]: 182 nM

SMILES: Cc1ccnn2ncc(-c3ccnc(N(C)C)n3)c12
- IC50 [7]: 724 nM

SMILES: CC1CCN(c2nccc(-c3cnn4ncccc34)n2)C1 (configuration not stated)
- IC50 [7]: 204 nM

SMILES: Cc1nn2ncccc2c1-c1ccnc(N(C)C)n1
- IC50 [7]: 30900 nM

SMILES: F[C@H]1CCN(c2nccc(-c3cnn4ncccc34)n2)C1
- IC50 [7]: 186 nM

SMILES: CN(C)c1nccc(-c2cnc3cccnn23)n1
- IC50 [7]: 55000 nM

SMILES: CN(C)c1ncc(Br)c(-c2cnn3ncccc23)n1
- IC50 [7]: 1580 nM

SMILES: c1cnn2ncc(-c3ccnc(N4CCC5CNCC54)n3)c2c1 (configuration not stated)
- IC50 [7]: 1660 nM

SMILES: CN(C)c1nccc(-c2cnn3ccccc23)n1
- IC50 [7]: 891 nM

SMILES: CN(C)c1nccc(-c2cnc3ccccn23)n1
- IC50 [7]: 692 nM

SMILES: Nc1nccc(-c2cnn3ncccc23)n1
- Kd [12]: 134 nM
- IC50 [7]: 525 nM

SMILES: CN(C)c1nccc(-c2cn(C)c3ncccc23)n1
- IC50 [7]: 11700 nM

SMILES: c1cnn2ncc(-c3ccnc(N4CC5CC5C4)n3)c2c1 (configuration not stated)
- IC50 [7]: 309 nM

SMILES: COCCCN(C)c1nccc(-c2cnn3ncccc23)n1
- IC50 [7]: 219 nM

SMILES: Cc1cccc(N(C)c2nccc(-c3cnn4ncccc34)n2)c1
- microsomal CLint [5]: 784 µL/min/mg
- IC50 [7]: 79.4 nM
